Measured values as given in ChEMBL document CHEMBL4325919, “3,5-Disubstituted-indole-7-carboxamides as IKKβ Inhibitors: Optimization of Oral Activity via the C3 Substituent” (ACS Med Chem Lett, 2018).
≈ marks a conversion by molar mass, not a printed value. Each block holds one compound with its values, some of them ahead of it.

Legend:
[1] = biological target: T1, Inhibitor of nuclear factor kappa-B kinase subunit beta (Homo sapiens, UniProt O14920); assay: Inhibition of recombinant human C-terminal GST-tagged IKKbeta (1 to 737 residues) expressed in baculovirus expression system using GST-IkBalpha substrate measured after 30 mins by TR-FRET assay
T1 sequence (O14920 whole entry): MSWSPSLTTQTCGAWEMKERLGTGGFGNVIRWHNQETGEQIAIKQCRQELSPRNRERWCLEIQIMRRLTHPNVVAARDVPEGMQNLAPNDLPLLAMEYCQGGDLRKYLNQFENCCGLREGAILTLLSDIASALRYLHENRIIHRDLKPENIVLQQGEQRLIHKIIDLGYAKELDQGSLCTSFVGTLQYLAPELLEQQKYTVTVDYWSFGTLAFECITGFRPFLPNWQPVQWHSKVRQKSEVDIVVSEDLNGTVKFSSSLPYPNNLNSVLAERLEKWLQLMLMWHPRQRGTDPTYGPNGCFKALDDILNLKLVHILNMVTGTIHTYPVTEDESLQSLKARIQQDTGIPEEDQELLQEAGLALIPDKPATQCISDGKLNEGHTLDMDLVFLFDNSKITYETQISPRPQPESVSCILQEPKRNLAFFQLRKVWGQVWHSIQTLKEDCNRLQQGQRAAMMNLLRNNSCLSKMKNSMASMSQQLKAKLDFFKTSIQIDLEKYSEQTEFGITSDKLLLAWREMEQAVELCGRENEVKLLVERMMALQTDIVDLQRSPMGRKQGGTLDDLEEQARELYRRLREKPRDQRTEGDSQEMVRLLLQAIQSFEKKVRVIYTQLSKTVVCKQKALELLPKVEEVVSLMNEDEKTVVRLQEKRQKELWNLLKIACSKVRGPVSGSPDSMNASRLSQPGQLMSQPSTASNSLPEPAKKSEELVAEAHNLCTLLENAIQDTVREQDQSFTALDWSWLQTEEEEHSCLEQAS
Summary of the method: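 IKK pIC50 values are the mean of more than 2 determinations unless noted otherwise. Compounds were tested as racemic mixtures.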

[2] = Permeability of the compound by PAMPA; format: ADME; conditions: read-out: permeability
[3] = AUC in Sprague-Dawley rat at 2.1 mg/kg, po; format: ADME, organism-based; conditions: in vivo
Summary of the method: (§1)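 Male Sprague Dawley rats, n=2 (n=3 for one compound). The i.v. leg used 5% DMSO with 20% Cavitron and the oral leg 5% DMSO with 6% Cavitron. Oral doses were 2 mg/kg, or 2.1 mg/kg where stated. The i.v. dose was 1 mg/kg. Clearance is plasma clearance.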

[4] = biological target: T1, Inhibitor of nuclear factor kappa-B kinase subunit beta; assay: Inhibition of IKKbeta in human CD14-positive monocytes assessed as reduction in LPS-stimulated TNFalpha secretion preincubated for 30 mins followed by LPS stimulation and measured after 24 hrs by Alpha screen assay; format: cell-based
[5] = Volume of distribution at steady state in Sprague-Dawley rat at 2.1 mg/kg, po or 1 mg/kg, iv; format: ADME, organism-based; conditions: in vivo, read-out: Vdss; summary of the method: as §1
[6] = Plasma clearance in Sprague-Dawley rat at 2.1 mg/kg, po or 1 mg/kg, iv; format: ADME, organism-based; summary of the method: as §1
[7] = Oral bioavailability in Sprague-Dawley rat at 2.1 mg/kg; format: ADME, organism-based; conditions: in vivo; summary of the method: as §1
[8] = Half life in Sprague-Dawley rat at 2.1 mg/kg, po or 1 mg/kg, iv; format: ADME, organism-based; conditions: in vivo; summary of the method: as §1
[9] = Kinetic aqueous solubility of the compound by UV-HPLC analysis; format: physicochemical; conditions: buffer; read-out: Kinetic_solubility
[10] = AUC in Beagle dog at 2.03 mg/kg, po; format: ADME, organism-based, Canis lupus familiaris; conditions: in vivo
Summary of the method: (§2)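 Male Beagle dogs, n=3. Vehicles were 5% DMSO with 20% Cavitron for i.v. dosing at 1.11 mg/kg and 5% DMSO with 6% Cavitron for oral dosing at 2.03 mg/kg. Derived values were plasma clearance, steady-state volume of distribution, half-life and oral bioavailability.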

[11] = system: Canis familiaris; assay: Anti-inflammatory activity in inhaled LPS-induced Beagle dog lung neutrophilia model assessed as inhibition of LPS-induced increase in neutrophils in bronchoalveolar lavage administered orally 30 mins prior to LPS instillation and measured after […] by diff quick staining based hemocytometric method; format: functional; conditions: Canis lupus familiaris, po
[12] = Half life in Beagle dog at 2.03 mg/kg, po or 1.11 mg/kg, iv; format: ADME, organism-based, Canis lupus familiaris; conditions: in vivo; summary of the method: as §2
[13] = Volume of distribution at steady state in Sprague-Dawley rat at 2 mg/kg, po or 1 mg/kg, iv; format: ADME, organism-based; conditions: in vivo, read-out: Vdss; summary of the method: as §1
[14] = Kinetic aqueous solubility of the compound by chemiluminescent nitrogen detection assay; format: physicochemical; conditions: buffer; read-out: Kinetic_solubility
[15] = Volume of distribution at steady state in Beagle dog at 2.03 mg/kg, po or 1.11 mg/kg, iv; format: ADME, organism-based, Canis lupus familiaris; conditions: in vivo, read-out: Vdss; summary of the method: as §2
[16] = Half life in Sprague-Dawley rat at 2 mg/kg, po or 1 mg/kg, iv; format: ADME, organism-based; conditions: in vivo; summary of the method: as §1
[17] = Oral bioavailability in Sprague-Dawley rat at 2 mg/kg; format: ADME, organism-based; conditions: in vivo; summary of the method: as §1
[18] = Plasma clearance in Beagle dog at 2.03 mg/kg, po or 1.11 mg/kg, iv; format: ADME, organism-based, Canis lupus familiaris; summary of the method: as §2
[19] = Oral bioavailability in Beagle dog at 2.03 mg/kg; format: ADME, organism-based, Canis lupus familiaris; conditions: in vivo; summary of the method: as §2
[20] = system: Rattus norvegicus; assay: Anti-inflammatory activity in LPS-induced Lewis rat inflammation model assessed as inhibition of LPS-induced TNFalpha secretion in blood administered orally 30 mins prior to LPS challenge and measured after 2 hrs by ELISA; format: functional; conditions: po
[21] = AUC in Sprague-Dawley rat at 2 mg/kg, po; format: ADME, organism-based; conditions: in vivo; summary of the method: as §1
[22] = Plasma clearance in Sprague-Dawley rat at 2 mg/kg, po or 1 mg/kg, iv; format: ADME, organism-based; summary of the method: as §1

- Papp [2]: 27 ×10⁻⁶ cm/s
- AUC [3]: 2080 ng·h/mL
- IC50 [4]: 500 nM
- Vd [5]: 0.84 L/kg
- IC50 [1]: 10 nM
- clearance [6]: 7.43 mL/min/kg
- bioavailability [7]: 46%
- half-life [8]: 1.75 h
- solubility kinetic [9]: 8 µM (≈ 3.64 µg/mL)
SMILES: CN(C)CCS(=O)(=O)N1CCC(c2c[nH]c3c(C(N)=O)cc(-c4ccccc4)cc23)CC1

- Papp [2]: 24 ×10⁻⁶ cm/s
- IC50 [1]: 7.94 nM
- solubility kinetic [9]: 162 µM (≈ 82.4 µg/mL)
SMILES: NC(=O)c1cc(-c2ccccc2)cc2c(C3CCN(S(=O)(=O)CCCN4CCCCC4)CC3)c[nH]c12

- Papp [2]: 29 ×10⁻⁶ cm/s
- IC50 [1]: 6.31 nM
- solubility kinetic [9]: 93 µM (≈ 48.6 µg/mL)
SMILES: NC(=O)c1cc(-c2ccccc2)cc2c(C3CCN(S(=O)(=O)CCCN4CCCCCC4)CC3)c[nH]c12

- Papp [2]: 14 ×10⁻⁶ cm/s
- IC50 [1]: 20 nM
- solubility kinetic [9]: 85 µM (≈ 43.2 µg/mL)
SMILES: NC(=O)c1cc(-c2ccccc2)cc2c(C3CCN(S(=O)(=O)CCCNC4CCCC4)CC3)c[nH]c12

- Papp [2]: 16 ×10⁻⁶ cm/s
- IC50 [4]: 50 nM
- IC50 [1]: 10 nM
- Vd [13]: 1 L/kg
- half-life [16]: 4.6 h
- bioavailability [17]: 12%
- AUC [21]: 998 ng·h/mL
- clearance [22]: 4 mL/min/kg
- solubility kinetic [9]: 185 µM (≈ 91.5 µg/mL)
SMILES: NC(=O)c1cc(-c2ccccc2)cc2c(C3CCN(S(=O)(=O)CCCN4CCCC4)CC3)c[nH]c12

Continued, compound first:

SMILES: NC(=O)c1cc(-c2ccccc2)cc2c(C3CCS(=O)(=O)C3)c[nH]c12 (stereo not given)
- IC50 [1]: 100 nM

SMILES: CC1(C)CC(=O)NC1c1c[nH]c2c(C(N)=O)cc(-c3ccccc3)cc12 (stereo not given)
- IC50 [1]: 200 nM

SMILES: NC(=O)c1cc(-c2ccccc2)cc2c(C3CCC(=O)CC3)c[nH]c12
- IC50 [1]: 501 nM

SMILES: CC1(C)C[C@H](c2c[nH]c3c(C(N)=O)cc(-c4ccc(F)cc4)cc23)CCS1(=O)=O
- Papp [2]: 28.3 ×10⁻⁶ cm/s
- IC50 [4]: 130 nM
- AUC [10]: 8200 ng·h/mL
- ED50 [11]: 1.8 µmol/kg
- IC50 [1]: 7.94 nM
- half-life [12]: 20.9 h
- Vd [13]: 4.7 L/kg
- solubility kinetic [14]: 32 µM (≈ 13.3 µg/mL)
- Vd [15]: 2.87 L/kg
- half-life [16]: 4.5 h
- bioavailability [17]: 94.1%
- clearance [18]: 1.86 mL/min/kg
- bioavailability [19]: 65.3%
- ED50 [20]: 21.7 µmol/kg
- AUC [21]: 1960 ng·h/mL
- clearance [22]: 13.2 mL/min/kg

SMILES: NC(=O)c1cc(-c2ccccc2)cc2c(C3CCC(=O)N3)c[nH]c12 (stereo not given)
- IC50 [1]: 39.8 nM

SMILES: NC(=O)c1cc(-c2ccccc2)cc2c(C3CCCC(=O)C3)c[nH]c12 (stereo not given)
- IC50 [1]: 79.4 nM

SMILES: NC(=O)c1cc(-c2ccccc2)cc2c([C@H]3C[C@H]4CC[C@@H](C3)S4(=O)=O)c[nH]c12
- IC50 [1]: 39.8 nM

SMILES: NC(=O)c1cc(-c2ccccc2)cc2c(C3CCC(=O)C3)c[nH]c12 (stereo not given)
- IC50 [1]: 79.4 nM
